Rows were chosen to be rich in hits. Some 0.26% of all compounds tested hit in one or more screens of this group.
TNAP inh hiacc = blocks human TNAP under high phosphate acceptor concentration; P05186; purified TNAP, CDP-star luminescence, 1 M DEA; inhibition, % at 20 µM; 0.03% of 200,000 active;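 active means over 50% inhibition of tissue-nonspecific alkaline phosphatase at 20 µM in the single-dose screen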
Target sequence (P05186 whole entry, looked up): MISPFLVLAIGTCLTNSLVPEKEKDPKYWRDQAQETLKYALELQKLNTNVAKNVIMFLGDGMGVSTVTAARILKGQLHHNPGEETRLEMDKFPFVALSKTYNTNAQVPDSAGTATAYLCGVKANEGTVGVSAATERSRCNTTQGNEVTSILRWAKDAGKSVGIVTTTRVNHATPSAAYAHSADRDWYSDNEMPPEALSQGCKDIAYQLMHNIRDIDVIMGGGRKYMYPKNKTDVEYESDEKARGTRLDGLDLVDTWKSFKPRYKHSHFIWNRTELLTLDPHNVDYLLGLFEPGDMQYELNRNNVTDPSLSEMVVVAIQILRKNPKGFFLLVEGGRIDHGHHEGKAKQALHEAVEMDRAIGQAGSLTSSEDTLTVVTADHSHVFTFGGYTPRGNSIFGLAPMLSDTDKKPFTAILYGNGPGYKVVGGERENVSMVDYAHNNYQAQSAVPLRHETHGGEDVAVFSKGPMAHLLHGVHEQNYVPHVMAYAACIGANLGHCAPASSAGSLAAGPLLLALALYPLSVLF
TNAP inh no acc = TNAP (human) inhibition, acceptor-free conditions; 0.26% of 200,000 active; AID 1012; purified TNAP, CDP-star luminescence, 30 min; inhibition, % at 20 µM; P05186;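 active means tissue-nonspecific alkaline phosphatase inhibition above about 50% at 20 µM in the single-dose screen, limit read from the data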
TNAP act hi DEA = increases human TNAP activity under high phosphate acceptor concentration | 200,000 tested, under 10 active | AID 1136 | activation factor at 20 µM | purified TNAP, CDP-star luminescence, 1 M DEA, 30 min; hits give high values; 0 = EDTA background, 1 = DMSO-only activity | P05186;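 active means activation factor at least 2 at 20 µM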
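Control set: EDTA negative control, DMSO positive control / Assay system: human TNAP / Quantity: TNAP 1/800 final / Evaluation: TNAP activation factor scaled between EDTA and DMSO control wells / Measured by: luminescent substrate turnover signal / Compound dosing: one dose, 20 µM / Times: 30 min enzyme reaction at room temperature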
Calb biofilm kill = mixtures killing C. albicans biofilm; 0.02% of 120,000 active; C. albicans biofilm persisters + clotrimazole, fluorescence viability; primary screen in compound mixtures of four per well; inhibition, % at 7.6 µM;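 active means inhibition above 30.3% in the primary screen of four-compound pools, then above 30% when the compound was retested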;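 further: compounds exposed to preformed 24 h biofilms for 48 h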
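System: C. albicans CAF4-2 wild-type biofilms; Medium: RPMI/MOPS medium, pH 7.0; Reagent: Clotrimazole, 50 µg/mL; Times: biofilm formation 24 h, compound exposure 48 h, 37 °C; Detection: 2-h Alamar Blue fluorescence, 535/590 nm excitation/emission; Evaluation: percent inhibition of biofilm viability.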
Of the large screens only hits and unclear results are named; the others gave an inactive call.

CCCCc1nc(SCC(=O)Nc2ccc(S(N)(=O)=O)cc2)n[nH]1	TNAP inh no acc 60.2 (no result: Calb biofilm kill)
NS(=O)(=O)c1ccc(NC(=O)CSc2ncccn2)cc1	none (no result: TNAP inh hiacc, TNAP inh no acc, TNAP act hi DEA)
Nc1nc(CSc2n[nH]c(-c3ccccc3)n2)nc(Nc2ccccc2)n1	TNAP inh no acc 89.9 (no result: Calb biofilm kill)
COc1ccccc1-c1nnc(SCc2ccccn2)n1C	none (no result: Calb biofilm kill)
CCCCc1nc(SCC(=O)Nc2ncccn2)n[nH]1	TNAP inh no acc 58.4 (no result: Calb biofilm kill)
COc1cccc(-c2cc(N3C(=O)Nc4ccccc4N3O)n[nH]2)c1	none
Cn1c(-n2c(CCCN3C(=O)c4ccccc4C3=O)nc3ccccc3c2=O)nc2ccccc21	none (no result: Calb biofilm kill)
CCOc1ccc(-c2cc(C(=O)OC)[nH]n2)cc1	TNAP inh no acc 85.3
CN=c1scc(-c2ccco2)n1/N=C/c1ccc(O)c(O)c1	TNAP inh no acc 67.4
O=C(COC(=O)c1n[nH]c2ccccc12)NC(=O)NC1CCCCC1	none (no result: Calb biofilm kill)
COc1ccc(Nc2nc(N)nc(CSc3n[nH]c(-c4ccccc4)n3)n2)cc1	TNAP inh no acc 81.2 (no result: Calb biofilm kill)
Cn1c(NNC(=O)C2CCCCC2)cc(=O)n(C)c1=O	none
COc1ccc(CCNC(=O)CSc2ccc3ccccc3c2)cc1OC	none
Cc1ccc(S(=O)(=O)Oc2ccc(C(c3c(C)[nH][nH]c3=O)c3c(C)[nH][nH]c3=O)cc2)cc1	TNAP inh hiacc 60.7 (no result: Calb biofilm kill)
CC(C)(C)C1CCC(C(=O)OCC(=O)c2ccc[nH]2)CC1 (configuration not stated)	none
Cc1ccc(-c2nc(Nc3ccccc3)n[nH]2)cc1	TNAP inh no acc 50.5 (no result: Calb biofilm kill)
COC(=O)c1cc(-c2cccc(OC)c2)n[nH]1	none (no result: Calb biofilm kill)
CC(=O)Oc1ccc(/C=C2/Oc3ccccc3C2=O)cc1	none (no result: TNAP inh hiacc, TNAP inh no acc, TNAP act hi DEA)
O=C(CN1CCN(S(=O)(=O)c2ccc(F)cc2)CC1)c1ccc(O)c(O)c1	TNAP inh no acc 56.3
O=C(O)c1cc(-c2ccco2)[nH]n1	TNAP inh no acc 51.2 (no result: Calb biofilm kill)
Cc1ccc(-c2cc(C(=O)O)n[nH]2)s1	TNAP inh no acc 77.2
CCCCOC(=O)Nc1cccc(Cl)c1C	none (no result: Calb biofilm kill)
CCOc1cc(C(c2c(C)[nH][nH]c2=O)c2c(C)[nH][nH]c2=O)ccc1OS(=O)(=O)c1ccccc1	TNAP inh hiacc 61.6 (no result: Calb biofilm kill)
N=C1C(c2ccccc2)=C(O)CN1c1cccc(O)c1	none
CC(C)(C)c1ccc(S(=O)(=O)N(CCCN2CCOCC2)Cc2cccs2)cc1	none
CCOc1cc(/C=C2\CCC/C(=C\c3cc(Cl)c(O)c(OCC)c3)C2=O)cc(Cl)c1O	TNAP inh hiacc 53.4 (no result: Calb biofilm kill)
O=C(CSc1ccc2ccccc2c1)NCCc1ccc(O)c(O)c1	TNAP inh no acc 53.6
CC[n+]1ccc(/C=C/c2ccc(N(C)C)cc2)c2ccccc21	TNAP inh hiacc 54.2, TNAP inh no acc 52.5, Calb biofilm kill 35.0
O=C1c2ccccc2C(=O)N1CCCc1nc2ccccc2c(=O)n1CCCn1ccnc1	TNAP inh no acc 52.9 (no result: Calb biofilm kill)
CC[n+]1c(/C=C/c2ccc(N(C)C)cc2)ccc2ccccc21	TNAP inh hiacc 59.6, TNAP inh no acc 60.0
CN(c1ccccc1)S(=O)(=O)c1cccc(NC(=O)CSc2n[nH]c(N)n2)c1	none (no result: TNAP inh hiacc, TNAP inh no acc, TNAP act hi DEA)
COc1ccccc1-c1nc(SCc2ccccn2)n[nH]1	TNAP inh no acc 84.3
CN1CCN(c2ccc(NC(=O)CN3CCOCC3)cc2F)CC1	none
CC(C)Cn1c(-c2ccccc2F)n[nH]c1=S	TNAP inh no acc 52.0 (no result: Calb biofilm kill)
CCOC(=O)c1cc(-c2cc3ccccc3o2)n[nH]1	none (no result: Calb biofilm kill)
O=C(c1n[nH]c2c1CCCC2)n1ccnc1	TNAP inh no acc 69.6 (no result: Calb biofilm kill)
Cc1cc(N2C(=O)C3CC=CC(C)C3C2=O)no1 (configuration not stated)	none
Cc1n[nH]c(C)c1S(=O)(=O)N1CCC(C(=O)O)CC1	none (no result: Calb biofilm kill)
COc1ccc(-c2[nH]ncc2CNC(C)CCn2cccn2)c(F)c1 (configuration not stated)	TNAP inh no acc 72.5
O=C(O)c1n[nH]c2c1CCCC2	none (no result: Calb biofilm kill)
Nc1[nH]nc2c1NN(c1ccc(Cl)cc1Cl)N2	none
COc1ccc(-c2[nH]ncc2CNC(C)c2cn(C)nc2C)c(F)c1 (configuration not stated)	TNAP inh no acc 74.0
Cc1ccc(C)c(NC2=C(Cl)C(=O)OC2OC(C)C)c1 (configuration not stated)	none
CCN1/C(=C/C(C)=C/c2sc3ccccc3[n+]2CC)Sc2ccccc21	TNAP inh no acc 59.3
CCOC(=O)c1cc(-c2ccc(C)o2)n[nH]1	TNAP inh no acc 68.5 (no result: Calb biofilm kill)
FC(F)(F)c1cccc(N2CCN(CC3CC=CCC3)CC2)c1 (configuration not stated)	none (no result: Calb biofilm kill)
COC(=O)c1cc(-c2ccc(OC)cc2)n[nH]1	TNAP inh no acc 94.3
Cc1ccc(-c2cc(C(=O)N/N=C/C=C/c3ccccc3)n[nH]2)s1	none
O=C(O)C[C@@H]1C(=O)O[C@@H]2C(COC(=O)c3cc(O)c(O)c(O)c3)O[C@@H](OC(=O)c3cc(O)c(O)c(O)c3)[C@@H](OC(=O)c3cc(O)c(O)c4c3[C@H]1[C@H](O)C(=O)O4)[C@H]2OC(=O)c1cc(O)c(O)c(O)c1 (some centres not stated)	none (no result: TNAP inh hiacc, TNAP inh no acc, TNAP act hi DEA)
N#CCCn1cc(/C=N/NC(N)=S)c(-c2ccccc2)n1	TNAP inh no acc 56.1
CCN1C(=O)C(CC(=O)Nc2ccc(F)cc2)N(CCCN2CCN(c3ccc(F)cc3)CC2)C1=S (configuration not stated)	none
CCN1/C(=C\C(=S)Nc2ccccc2)Sc2ccccc21	none
COc1ccc(Nc2nc(N)nc(CSc3nccc(C)n3)n2)cc1	none (no result: Calb biofilm kill)
Brc1ccc(C2NCCS2)cc1 (configuration not stated)	TNAP inh no acc 72.3
COC(=O)c1ccc2c(c1)C(=O)/C(=C/c1ccc(O)cc1)O2	TNAP inh hiacc 55.0
O=C(O)CSCCOc1ccc(OCCSCC(=O)O)cc1	none
COC(=O)c1cc(-c2ccc(C)cc2)n[nH]1	TNAP inh no acc 90.5
Cc1n[nH]c(C)c1S(=O)(=O)N1CCOCC1	TNAP inh no acc 56.8 (no result: Calb biofilm kill)
COC(OC)c1ccc(C#N)c(SCc2ccc(C)cc2)n1	none (no result: TNAP inh hiacc, TNAP inh no acc, TNAP act hi DEA)
CC1CCCCN1C(=O)COC(=O)c1n[nH]c2ccccc12 (configuration not stated)	TNAP inh no acc 55.2 (no result: Calb biofilm kill)
CCOC(=O)c1n[nH]c2ccccc12	TNAP inh no acc 57.6 (no result: Calb biofilm kill)
CCOc1ccc(-c2cc(N3C(=O)Nc4ccccc4N3O)n[nH]2)cc1	TNAP inh no acc 52.1
C=CCN=c1scc(C)n1/N=C/c1ccc(O)c(O)c1	TNAP inh no acc 77.2
CC1CCC(C(=O)NNC(=O)c2cc(-c3ccco3)[nH]n2)CC1 (configuration not stated)	none
CC[n+]1ccccc1/C=C/c1ccc(N(C)C)cc1	none
O=[N+]([O-])c1ccc(O)c(/C=N/NC2=NS(=O)(=O)c3ccccc32)c1	TNAP inh no acc 73.4
Cc1ccc(S(=O)(=O)NCC(=O)N(CC(=O)NCC2CCCO2)Cc2ccco2)cc1 (configuration not stated)	none
CC(C)c1nc(SCC(=O)Nc2cccc(S(N)(=O)=O)c2)n[nH]1	TNAP inh no acc 57.0 (no result: Calb biofilm kill)
S=c1[nH]nc(-c2ccco2)n1/N=C/c1ccc(Cl)cc1	TNAP inh no acc 54.0
NS(=O)(=O)c1cccc(NC(=O)CSc2nc3ccc(Cl)cc3[nH]2)c1	TNAP inh no acc 66.9

High-throughput results as filed in PubChem.
